Laboratory results: publication PMC5652008 (EBioMedicine, 2017)
Square brackets hold non-standard residues; d marks the D form. Peptide text beside a SMILES is read from it. * marks the point of attachment. Sta = CC(C)C[C@H](N)[C@@H](O)CC(=O)O; Palmitoyl = CCCCCCCCCCCCCCCC(=O)*

Columns and labels:
[1] = system: Aβ production in human stem-cell derived neurons; experiment: Human neural stem cell-based Aβ40 inhibition assay; settings: 48 h incubation
In short: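 Neurons differentiated from SB-AD3 human iPSCs (healthy adult donor fibroblasts) via embryoid bodies and dual SMAD inhibition. Doses 0.128–10,000 nM (three independent differentiations) or 0.001024–80 nM (one differentiation), two technical replicates per dose. Vehicle was histidine/NaCl/1.3 mM hydroxypropyl-β-cyclodextrin for peptides and DMSO for small molecules. Aβ40 read by AlphaLISA at 615 nm, compared with vehicle-treated cells; means ± SEM.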

[2] = biological target: T1, BACE1 (Homo sapiens, UniProt P56817); experiment: Cell-based Aβ lowering IC50 assay
T1 sequence (P56817 46-501): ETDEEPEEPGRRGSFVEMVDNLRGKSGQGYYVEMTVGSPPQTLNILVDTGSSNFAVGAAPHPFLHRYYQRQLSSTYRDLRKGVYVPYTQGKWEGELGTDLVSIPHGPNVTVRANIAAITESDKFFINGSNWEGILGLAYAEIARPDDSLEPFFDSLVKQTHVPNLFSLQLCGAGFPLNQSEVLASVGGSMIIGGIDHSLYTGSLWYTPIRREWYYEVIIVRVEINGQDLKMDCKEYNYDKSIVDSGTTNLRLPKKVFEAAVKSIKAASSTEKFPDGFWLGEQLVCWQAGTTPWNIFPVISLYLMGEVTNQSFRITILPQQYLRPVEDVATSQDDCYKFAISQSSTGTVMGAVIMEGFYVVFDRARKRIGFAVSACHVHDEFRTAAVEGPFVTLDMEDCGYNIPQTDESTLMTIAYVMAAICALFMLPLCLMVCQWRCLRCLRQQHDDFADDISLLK
In short: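 Test compounds, free or Brain Shuttle-coupled, added in serial dilutions to HEK293 cells stably expressing wild-type human APP695, grown in Iscove's medium with 10% FBS to ~80% confluency. Construct dilution buffers served as control. Overnight at 37 °C, 5% CO2. Supernatant Aβ40 read by AlphaLISA: acceptor beads 1 h, then streptavidin donor beads 30 min, both at RT; emission at 615 nm. Compared with vehicle-treated cells; mean ± SEM.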

[3] = system: plasma Aβ; experiment: Plasma Aβ40 after single i.v. dose in mice; type: in vivo, C57BL/6 J mice; settings: 5 h post dose
In short: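 Nine-week-old female mice received one i.v. injection of test compound at 0.003–3 mg/kg, with the buffer alone as vehicle control; three animals per group. Under anaesthesia, blood was collected into EDTA tubes, spun 8 min at 1600 × g, and plasma diluted 1:10 in 0.2% diethanolamine before solid-phase extraction.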

[4] = biological target: T2, BACE2 (Homo sapiens, UniProt Q9Y5Z0); experiment: SPR binding assay on immobilized BACE2; settings: BACE2 surface, 18 °C, pH 4.5
T2 sequence (Q9Y5Z0 20-465): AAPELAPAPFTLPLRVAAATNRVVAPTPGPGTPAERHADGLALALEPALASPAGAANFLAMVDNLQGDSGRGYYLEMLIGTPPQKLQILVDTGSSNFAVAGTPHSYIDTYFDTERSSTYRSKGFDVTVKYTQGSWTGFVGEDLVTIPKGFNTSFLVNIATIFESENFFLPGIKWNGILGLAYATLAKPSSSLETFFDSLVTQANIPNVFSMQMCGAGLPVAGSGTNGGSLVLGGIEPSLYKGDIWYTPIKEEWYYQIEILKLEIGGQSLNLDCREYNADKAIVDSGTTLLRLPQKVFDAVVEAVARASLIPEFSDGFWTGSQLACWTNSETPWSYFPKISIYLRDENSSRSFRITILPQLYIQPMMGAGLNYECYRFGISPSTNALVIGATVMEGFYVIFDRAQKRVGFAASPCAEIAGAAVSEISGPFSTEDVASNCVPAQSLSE
In short: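 Binding was run at 18 °C in the same buffer, either single-cycle (5 concentrations) or multi-cycle (10 concentrations), twofold dilutions, against an activated/deactivated reference surface.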

[5] = biological target: T1, BACE1; experiment: SPR binding assay on immobilized BACE1
In short: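 SPR at 18 °C in the immobilization buffer. Peptide titrations used 2-fold dilution steps, run either as single-cycle kinetics (5 concentrations) or multi-cycle kinetics (10 concentrations). Two protein surfaces and an activated/deactivated CM5 reference surface were measured in parallel on one sensor.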

[6] = biological target: BACE1 ectodomain mutant protein (A14-T454, K307A) (UniProt P56817 14-454, K307A); experiment: crystal structure
BACE1 ectodomain mutant protein (A14-T454, K307A), sequence (P56817 14-454 K307A): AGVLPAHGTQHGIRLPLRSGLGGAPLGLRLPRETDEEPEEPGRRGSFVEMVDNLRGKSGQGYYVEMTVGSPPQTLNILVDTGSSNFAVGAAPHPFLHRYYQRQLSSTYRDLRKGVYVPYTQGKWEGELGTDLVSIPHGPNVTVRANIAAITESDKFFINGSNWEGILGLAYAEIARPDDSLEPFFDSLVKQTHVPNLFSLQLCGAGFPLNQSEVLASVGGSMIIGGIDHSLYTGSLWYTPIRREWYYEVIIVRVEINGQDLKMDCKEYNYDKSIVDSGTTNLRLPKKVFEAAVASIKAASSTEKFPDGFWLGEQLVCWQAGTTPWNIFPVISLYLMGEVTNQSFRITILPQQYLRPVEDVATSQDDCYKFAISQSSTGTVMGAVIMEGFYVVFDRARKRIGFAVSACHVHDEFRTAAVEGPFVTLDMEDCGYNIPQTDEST

[7] = biological target: Beta-secretase 1 (BACE1), C-terminal His-tagged full length; experiment: SPR
[8] = biological target: T3, N-terminal T7-tagged BACE2 (amino acids 20-465) (UniProt Q9Y5Z0 20-465); experiment: SPR
T3 sequence: T2 sequence (Q9Y5Z0 20-465)

In the case of `CCCCCCCCCCCCCCCC(=O)NCCCC[C@H](NC(=O)[C@H]1CCCN1C(=O)[C@H](CCC(=O)O)NC(=O)[C@H](C)NC(=O)[C@@H](NC(=O)C[C@H](O)[C@H](CC(C)C)NC(=O)[C@H](CC(N)=O)NC(=O)[C@@H](NC(=O)[C@H](CCC(=O)O)NC(=O)CNC(=O)[C@@H](CCCCN)NC(=O)CNC(=O)[C@H](CC(C)C)NC(=O)[C@@H]1CCCN1C(=O)[C@@H](NC(=O)[C@H](Cc1ccccc1)NC(=O)[C@H](CCCCN)NC(=O)[C@@H]1CCCN1C(=O)[C@H](Cc1ccc(O)cc1)NC(=O)CNC(=O)CNC(=O)CN)[C@@H](C)CC)C(C)C)C(C)C)C(N)=O` [Pep#15, Gly-Gly-Gly-Tyr-Pro-Lys-Phe-Ile-Pro-Leu-Gly-DLys-Gly-Glu-Val-Asn-Sta-Val-Ala-Glu-DPro-Lys(Palmitoyl)-NH2] (H-GGGYPKFIPLG[dK]GEVN[Sta]VAE[dP]K(Palmitoyl)-NH2; N-terminus assumed), the “Aβ production inhibition in human stem-cell derived neurons” value [1] is reported as “able to reduce the Aβ production”, the “Aβ40 production inhibition in HEK293 APP cells” value ([2]; 16 h / overnight incubation) is reported as “blocked production of Aβ40” and the “Plasma Aβ40 inhibition” value ([3]; 0.003-3 mg/kg i.v., uncoupled peptides) is reported as “Dose-dependent inhibition”. For the same molecule, the “Plasma Aβ level reduction” value ([3]; 3 mg/kg i.v., uncoupled peptide) was 50%.

For `CC(C)C[C@H](NC(=O)[C@H](CC(N)=O)NC(=O)[C@@H](NC(=O)[C@@H](N)CCC(=O)O)C(C)C)[C@@H](O)CC(=O)N[C@H](C(=O)N[C@@H](C)C(=O)N[C@@H](CCC(=O)O)C(=O)N1CCC[C@@H]1C(N)=O)C(C)C` [Pep#1, Glu-Val-Asn-Sta-Val-Ala-Glu-DPro-NH2] (H-EVN[Sta]VAE[dP]-NH2; N-terminus assumed), the kon [4] was 2.7–3.1·10^3 1/Ms, the kon ([5]; BACE1 surface, 18 °C, pH 4.5) was 2.5–4.0·10^3 1/Ms and the “Selectivity for BACE1” value ([5]; ratio KD(BACE2)/KD(BACE1)) was over 280. It also gave an IC50 [2] of over 40 µM.

Ac-ALYPYFLPISAK-NH2 [Pep#6a]: binds [6].

Work on Ac-YPYFLPISAK-NH2 [Pep#6] yielded a Kd [7] of 25 µM and a Kd [8] of 66 µM.
